Most compounds without a hit are left out; they make up all but 0.85% or so of the library.
OXTR potentiator: human OXTR potentiation; P30559; CHO-OTR cells, Fluo-8 calcium fluorescence, potentiator mode; 0% = oxytocin EC15, 100% = EC100; activation, % at 3 µM; 320,000 compounds, 0.061% hits; AID 2445;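 active means activation above that plate's cutoff, the mean activation of tested compounds plus 3 SD, cut at about 6.6% in these data, passing the limit was not always enough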
Target sequence (P30559 whole entry, looked up): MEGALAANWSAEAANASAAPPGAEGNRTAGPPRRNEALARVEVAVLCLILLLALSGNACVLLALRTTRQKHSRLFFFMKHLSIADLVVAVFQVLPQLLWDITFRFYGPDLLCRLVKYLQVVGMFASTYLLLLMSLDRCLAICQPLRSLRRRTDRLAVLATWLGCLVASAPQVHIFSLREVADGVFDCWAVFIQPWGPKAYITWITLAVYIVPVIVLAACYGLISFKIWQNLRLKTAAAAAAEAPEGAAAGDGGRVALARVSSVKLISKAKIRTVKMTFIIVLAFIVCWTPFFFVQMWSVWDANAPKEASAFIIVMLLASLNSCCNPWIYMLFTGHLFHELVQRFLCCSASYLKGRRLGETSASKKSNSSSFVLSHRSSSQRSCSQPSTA
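Dosing: Single dose, 3.0 µM nominal final compound concentration | Material: Human OTR in CHO cells | Technique: Kinetic Fluo-8 calcium fluorescence | Benchmarks: EC15 oxytocin alone as 0%, 75 nM oxytocin as 100% | Probe or stimulus: Oxytocin at about EC15, sub-maximal agonist stimulus | Incubation: Compound 6 min at room temperature before oxytocin, 100 s read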
TRPML3 agonist: agonists of human TRPML3 channel; HEK293 TRPML3-YFP, Fluo-8 calcium fluorescence; 100% = the carbachol control signal; AID 1448; Q8TDD5; 220,000 compounds, 0.29% hits; activation, % at 3 µM;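 active means activation above its plate's cutoff, the mean activation of the plate's test wells plus 3 SD, cut at about 12% in these data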
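Test system: TRPML3-YFP stable HEK293 cells. Doses: single point at 3 µM. Incubation: dye loading 1 h 37 °C then 30 min ambient, 125 s read. Signal: Fluo-8 calcium dye fluorescence, ex 470-495, em 515-575 nm. Measure: percent activation from peak-to-basal fluorescence ratio, scaled between DMSO and carbachol.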
TRPN1 ag: agonists of zebrafish TRPN1 channel. HEK293 zebrafish TRPN1-YFP, Fluo-8 calcium fluorescence; 100% = response to 87 µM carbachol. activation, % at 3 µM. 220,000 compounds, 0.18% hits;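 active means activation above its plate's cutoff, the mean activation of test wells on that plate plus 3 SD, cut at about 19% in these data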
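Material: zebrafish TRPN1-YFP in HEK293 cells; Doses: single test compound dose, 3 µM nominal, 0.3% DMSO; Timing: dye loading 1 h at 37 °C, then 30 min room temperature; Technique: intracellular calcium fluorescence with Fluo-8; Benchmarks: high carbachol 87 µM, low DMSO alone.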
OXTR ag: human OXTR agonism; P30559; CHO-OTR cells, Fluo-8 calcium fluorescence; normalized: DMSO 0%, oxytocin 100%; activation, % at 3 µM; 320,000 compounds, 0.32% hits; AID 2435;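 active means activation above the mean of all tested compounds plus 3 SD, cutoff set per screening run, cut at about 20% in these data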;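 further: peak over basal fluorescence ratio from a 100 s FLIPR kinetic read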
CRFR2-BP ag: agonists of human CRF-binding protein/CRF-R2 receptor complex; activation, % at 13.2 µM; AID 588473; HEK293 CRF-R2/CRF-BP, calcium dye fluorescence (FLIPR); percent of saturating CRF peptide response; 350,000 compounds, 0.46% hits;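 active means activation of at least 50%, plus an integration ratio under a set limit after plate pattern correction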
V1R ag counter: V1a receptor agonism, counter-screen for OXTR agonists | P37288 | CHO-V1R cells, Fluo-8 calcium fluorescence, agonist mode; 0% DMSO, 100% 3 nM vasopressin | activation, % at 3 µM | 320,000 compounds, 0.25% hits | AID 2797;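 active means activation above the mean activation of all tested compounds plus 3 SD, per screening run, cut at about 20% in these data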;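 further: signal is peak over basal fluorescence ratio across a 100 second FLIPR read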
OXTR ag confirm: human OXTR agonism, confirmation | shares compounds with OXTR ag | AID 434963 | CHO-OTR cells, Fluo-8 calcium fluorescence, agonist | activation, % at 3 µM | 390 compounds, 20% hits;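 active means mean activation above about 20% derived from the earlier single-dose screen, limit read from the data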;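 further: peak over minimum fluorescence ratio per well during a 100 second FLIPR read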
V1R ag counter 3x: counter-screen for oxytocin receptor agonists: V1a receptor agonists. 390 compounds, 10% hits. activation, % at 3 µM. shares compounds with OXTR ag. CHO-V1R cells, Fluo-8 calcium fluorescence, agonist;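 active means mean activation over triplicate exceeds the hit threshold set in the earlier primary screen, cut at about 20% in these data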;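 further: peak over basal fluorescence ratio within a 100 second read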
Hits are given with their value; – = inactive; · = no result given; ! = not active in a repeat.

SMILES	OXTR potentiator	TRPML3 agonist	TRPN1 ag	OXTR ag	CRFR2-BP ag	V1R ag counter	OXTR ag confirm	V1R ag counter 3x
CCN1C(=O)/C(=C2/Sc3ccccc3N2CC)SC1=S	–	·	·	–	–	–	·	·
CCOC(=O)c1c(CSc2ccc(CC)cc2)oc2ccc(O)c(CN(C)C)c12	–	·	·	25	–	–	–	–
O=C(N1CCCCC1)N1CCN(S(=O)(=O)c2ccc(Cl)cc2)CC1	–	–	–	27	–	–	–	–
CCOC(=O)c1sc(NC(=O)c2cc(-c3ccc(C)cc3)nc3ccccc23)c(C#N)c1C	–	–	–	–	–	–	·	·
CCN1C(=O)c2ccccc2Sc2ccc(C(=O)NCCCN(CC(C)C)CC(C)C)cc21	–	·	·	–	–	–	·	·
Cc1cccc(CCN2C(Nc3ccccc3)=NC[C@@H]2CC(C)C)c1	–	·	·	21	111	–	–	21
CCn1c2ccccc2c2cc(CNCc3ccc(OC)cc3OC)ccc21	–	–	–	23	–	–	–	–
COC(=O)c1cccc(NC(=S)NCc2ccc(Cl)cc2)c1	–	–	–	21	–	–	–	–
COc1cc(OC)c(NC(=O)c2cc3ccccc3cc2O)cc1Cl	·	·	·	·	–	·	·	·
Cn1ccnc1CN1CCCCC1C(=O)Nc1ccc(Oc2cccnc2)cc1 (configuration not stated)	–	·	·	–	–	–	·	·
CCCCCCCCCCOC(=O)Cn1c(COc2cccc(C)c2)[n+](C)c2ccccc21	–	·	·	45	–	–	34	23
CCCCCCCCCCOC(=O)Cn1c(COc2ccccc2C)[n+](C)c2ccccc21	–	·	·	22	–	–	–	–
CC(=O)c1sc2nc(-c3cccs3)cc(C(F)(F)F)c2c1N	–	–	–	27	113	–	40	52
CCOC(=O)NC(NCc1cccc(C(F)(F)F)c1)(C(F)(F)F)C(F)(F)F	–	–	–	25	–	–	–	–
CC(=O)OC(C=C(C)C)C/C(C)=C/COc1c2ccoc2cc2oc(=O)ccc12 (configuration not stated)	·	·	·	·	–	·	·	·
COc1ccc(CNCCC(c2ccccc2)c2ccc3c(c2)OCO3)cc1 (configuration not stated)	–	–	–	22	–	–	–	–
Cc1cccc(NC(=O)CCc2ccc(N3C(N)=NC(N)=NC3(C)C)cc2)c1	·	·	·	·	–	·	·	·
COc1cc(CNCC(O)c2ccccc2)ccc1OCc1ccc(Cl)nc1 (configuration not stated)	–	–	–	20	–	–	–	–
Cc1ccc(S(=O)(=O)Nc2cc(C(F)(F)F)ccc2N2CCOCC2)cc1	–	–	–	–	–	–	·	·
O=S(=O)(NCC(c1ccc2c(c1)OCO2)N1CCN(c2ccccc2)CC1)c1ccccc1 (configuration not stated)	–	·	·	–	–	–	·	·
Cc1cc2c(cc1S(=O)(=O)CCC(=O)N(C)C1CCCCC1)OCC(=O)N2	–	·	·	–	–	–	·	·
COc1cc(CNCCc2c[nH]c3ccccc23)ccc1OCc1ccccc1F	–	–	–	22	–	–	–	–
CN[C@H]1CC[C@@H](c2ccc(Cl)c(Cl)c2)c2ccccc21	–	–	–	21!	–	–	–	–
Cc1ccc(S(=O)(=O)N[C@H](C(=O)OCC(=O)NC(=O)c2cccn2C)C(C)C)cc1	·	·	·	·	–	·	·	·
C[C@H]1CC[C@H]2C(=O)N[C@H](Cc3ccccc3)C(=O)N2[C@@H]1c1ccccc1	–	–	–	30	–	–	–	–
SMILES	OXTR potentiator	TRPML3 agonist	TRPN1 ag	OXTR ag	CRFR2-BP ag	V1R ag counter	OXTR ag confirm	V1R ag counter 3x
CCOC(=O)NC(NCc1ccccc1Cl)(C(F)(F)F)C(F)(F)F	–	–	–	–	–	–	·	·
O=C(Nc1ccc(Cl)cc1)Nc1ccc(N2CCOCC2)cc1	–	–	–	–	–	–	·	·
COc1ccc(OCC(O)CNCCOc2ccccc2OC)c(C(C)(C)C)c1 (configuration not stated)	–	·	·	22	–	–	–	–
COC(=O)c1sc(NC(=O)c2cc(-c3ccccc3)nc3ccccc23)c(C#N)c1C	–	–	–	20	54	–	–	–
CCC1(c2ccc(F)cc2)NC(=O)N(CC(=O)Nc2ccc(N3CCCCC3)cc2)C1=O (configuration not stated)	–	·	·	27	–	–	–	–
Cc1ccc(C)c(SCC(=O)NC(=O)NC2CCCC2)c1	–	·	·	–	–	–	·	·
CC(C)Cn1c(N)c(C(=O)COC(=O)c2cccn2C)c(=O)n(C)c1=O	–	·	·	–	–	–	·	·
CC1CCC2(CC1)NC(=O)N(CC(=O)Nc1ccc(F)cc1)C2=O (configuration not stated)	–	·	·	–	–	–	·	·
Cc1nn(C)c(C)c1N1C(=O)c2cccc3c(Br)ccc(c23)C1=O	–	–	–	–	–	–	·	·
CCCCc1ncc(CN2CCC(CC3CCCCO3)(C(=O)OCC)CC2)[nH]1 (configuration not stated)	–	–	–	–	–	–	·	·
CC1=NN2C(=N)/C(=C\c3cc(C)n(Cc4ccccc4)c3C)C(=O)N=C2S1	–	–	–	22	–	–	–	–
O=C(NCc1ccc(OC(F)(F)F)cc1)c1cccc2c1C(=O)c1ccc(N3CCC(Cc4ccccc4)CC3)cc1S2(=O)=O	–	·	·	23	63	–	22	27
CC(Sc1ccc(Cl)cc1)C(=O)Nc1ccc(S(=O)(=O)N2CCOCC2)cc1 (configuration not stated)	–	–	–	29	–	–	21	–
CC(C)Cn1c(-c2ccco2)nc2c(c(=O)c3ccccc3n2C)c1=O	–	–	–	–	·	–	·	·
COc1ccccc1C(CNC(=O)C1CC(=O)N(Cc2ccc(C)cc2)C1)N1CCCC1 (configuration not stated)	–	·	·	–	–	–	·	·
CC(C)(C)N(NC(=O)Nc1ccc(Cl)c(Cl)c1)C(=O)c1ccccc1	–	–	–	20	–	–	–	–
C(=C\c1ccco1)/C1=NN(c2ccccc2)C(c2ccco2)C1 (configuration not stated)	–	–	–	–	–	–	·	·
O=C(/C=C/c1ccc2c(c1)OCO2)NCCS(=O)(=O)N1CCN(c2ccccc2)CC1	·	·	·	·	–	·	·	·
Cc1ccccc1NC(=O)Cc1nc(COC(=O)CSc2ccc(F)cc2)cs1	·	·	·	·	–	·	·	·
Cc1ccccc1Cn1nnc(C(=O)Nc2cccc(C)c2C)c1N	–	–	–	22	–	–	22	–
Cc1ccccc1-n1sc2cc(F)ccc2c1=O	–	–	–	23	–	–	–	–
CCN(CC)C(=O)C1=C(C)N(CCC2=CCCCC2)C(=O)C(CC(=O)NCCCCc2ccccc2)C1 (configuration not stated)	·	·	·	·	–	·	·	·
CSc1ncccc1C(=O)OCC(=O)Nc1ccc(N2CCOCC2)cc1	–	·	·	–	–	–	·	·
COC(/C(=N/O)c1ccc(Cl)cc1)c1ccccc1 (configuration not stated)	–	·	·	–	–	–	·	·

Bioassay records (PubChem)
